{"source": "ChEMBL document CHEMBL1141142", "about": "“Application of fluorescence microscopy for investigation of cellular distribution of dinuclear platinum anticancer drugs” (J Med Chem, 2005)", "format_in_all_cases": "functional", "key": {"[1]": {"experiment": "Inhibitory concentration required for in vitro cytotoxic activity against human U2-OS osteosarcoma cell line (cisplatin Resistant)", "summary_of_the_method": "(§1)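 MTT growth inhibition; U2-OS or cisplatin-resistant U2-OS/Pt monolayers in DMEM with 10% fetal calf serum, penicillin/streptomycin; (3-5) × 10³ cells/well, attached overnight; five dilutions (from 1 mg/mL stocks in water or dimethylformamide) added in quadruplicate; 72 h exposure; MTT ~120 min, DMSO dissolution, OD 590 nm; IC50 versus control read graphically.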"}, "[2]": {"experiment": "Inhibitory concentration required for in vitro cytotoxic activity against human U2-OS osteosarcoma cell line", "summary_of_the_method": "as §1"}, "Homo sapiens": {"organism": "Homo sapiens", "experiment": "Relative ratio of IC50 values in both cell lines (U2-OS/Pt)/U2-OS)", "summary_of_the_method": "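Ratio of IC50 in U2-OS/Pt over U2-OS, both from the 72 h MTT growth-inhibition assay (quadruplicate wells, five dilutions, OD 590 nm, IC50 derived graphically).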"}}, "note": "pIC50: −log10 of the molar value."}
{"sequence": "CISPLATIN [listing 1 of 2 here]", "values": [{"measurement": "pIC50", "setting": "[1]", "value": 5.14}, {"measurement": "pIC50", "setting": "[2]", "value": 5.54}]}
{"sequence": "CISPLATIN [listing 2 of 2 here]", "values": [{"measurement": "RF", "setting": "Homo sapiens", "value": 2.5}]}
